Reference: ChEMBL document CHEMBL2157873, “Development and characterization of endocannabinoid hydrolases FAAH and MAGL inhibitors bearing a benzotriazol-1-yl carboxamide scaffold” (Bioorg Med Chem, 2012)
Activity calls are given as the source filed them. The rule behind the calls is not given here.

How the values were obtained:
[1] = target: T1, Fatty-acid amide hydrolase 1 (Homo sapiens, UniProt O00519); assay: Inhibition of FAAH
T1 sequence (O00519 whole entry): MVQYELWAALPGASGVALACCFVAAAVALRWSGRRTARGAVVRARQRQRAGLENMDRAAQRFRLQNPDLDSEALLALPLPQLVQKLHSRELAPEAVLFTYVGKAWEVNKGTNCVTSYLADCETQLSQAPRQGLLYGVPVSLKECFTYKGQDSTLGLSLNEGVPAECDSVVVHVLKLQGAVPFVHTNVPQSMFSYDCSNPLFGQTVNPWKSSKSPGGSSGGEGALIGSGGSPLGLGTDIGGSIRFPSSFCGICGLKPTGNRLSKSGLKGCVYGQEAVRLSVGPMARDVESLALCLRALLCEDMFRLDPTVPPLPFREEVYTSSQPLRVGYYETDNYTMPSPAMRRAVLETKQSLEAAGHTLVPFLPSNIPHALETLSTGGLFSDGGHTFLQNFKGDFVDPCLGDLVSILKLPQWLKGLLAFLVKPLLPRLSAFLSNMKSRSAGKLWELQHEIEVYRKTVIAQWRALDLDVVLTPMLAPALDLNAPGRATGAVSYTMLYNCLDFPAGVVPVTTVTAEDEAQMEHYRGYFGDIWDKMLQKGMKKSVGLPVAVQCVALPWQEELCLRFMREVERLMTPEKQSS
Summary of the method: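 Human FAAH fused to maltose-binding protein, preincubated 30 min at 22 °C with inhibitor (various concentrations, in DMSO) in Tris 10 mM, EDTA 1 mM, pH 8.0. [³H]-anandamide substrate added, then 10 min at 37 °C. Stopped with cold methanol/chloroform (1:1). Aqueous-phase radioactivity counted by liquid scintillation, with the no-enzyme blank subtracted. Activity taken as percent of control; IC50 from dose-response curves; three independent experiments in duplicate.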

[2] = target: T1, Fatty-acid amide hydrolase 1; assay: Inhibition of human recombinant FAAH assessed as [3H]-AEA hydrolysis preincubated for 30 mins […] measured after 10 mins by liquid scintillation counting
Summary of the method: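 Human FAAH fused to maltose-binding protein, preincubated 30 min at 22 °C with inhibitor at various concentrations (Tris 10 mM, EDTA 1 mM, pH 8.0, inhibitor in DMSO). [3H]-anandamide (50,000 dpm) added, 10 min at 37 °C. Stopped with cold methanol/chloroform (1:1), aqueous-phase radioactivity by scintillation, blank subtracted, percent of control fitted as dose-response. Three independent experiments in duplicate.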

Homo sapiens = species: Homo sapiens; assay: Selectivity ratio of IC50 for human recombinant FAAH to IC50 for human MAGL
Summary of the method: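 Selectivity calculated as IC50 for human FAAH divided by IC50 for human MAGL. Both IC50 values from radiometric hydrolysis assays: [3H]-AEA with MBP-fused FAAH and [3H]-2-OG with pure MAGL. Each assay had 30 min inhibitor preincubation. Means of three independent experiments in duplicate.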

Monoglyceride lipase [3] = target: T2, Monoglyceride lipase (Homo sapiens, UniProt Q99685); assay: Inhibition of human MAGL assessed as [3H]-2-OG hydrolysis preincubated for 30 mins before [3H]-2-OG addition measured after 10 mins by liquid scintillation counting
T2 sequence (Q99685 whole entry): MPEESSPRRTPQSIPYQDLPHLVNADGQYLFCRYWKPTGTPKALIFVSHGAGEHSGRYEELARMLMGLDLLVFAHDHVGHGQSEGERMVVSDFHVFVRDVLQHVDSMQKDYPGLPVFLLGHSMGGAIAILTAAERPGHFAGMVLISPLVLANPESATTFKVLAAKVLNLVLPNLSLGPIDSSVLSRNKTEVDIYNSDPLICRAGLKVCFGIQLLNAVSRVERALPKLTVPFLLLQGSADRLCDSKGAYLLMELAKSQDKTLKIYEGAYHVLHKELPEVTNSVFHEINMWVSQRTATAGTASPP
Summary of the method: (§1)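 [3H]-2-oleoylglycerol then added at 10 µM final. Stopped with methanol-chloroform (1:1), centrifuged 5 min at 700 g, aqueous-phase radioactivity read by liquid scintillation, no-enzyme blank subtracted. Means of three independent experiments in duplicate.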

[4] = target: T3, Fatty-acid amide hydrolase 1 (Homo sapiens) (UniProt O00519); assay: Inhibition of human recombinant FAAH assessed as [3H]-AEA hydrolysis preincubated for 30 mins […] measured at 10^-5 M after 10 mins by liquid scintillation counting
T3 sequence (whole entry): T1 sequence (O00519 whole entry)

Monoglyceride lipase [5] = target: T2, Monoglyceride lipase; assay: Irreversible inhibition of human MAGL using p-nitrophenylpropionate as substrate
Summary of the method: (§2)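 MAGL (3 ng; Tris 50 mM, LDAO 0.1%, pH 8.0) added to p-nitrophenylpropionate (1.25 mM) plus inhibitor at various concentrations, both in DMSO. […] Done four times in quadruplicate.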

[6] = target: T4, Monoglyceride lipase (Homo sapiens) (UniProt Q99685); assay: Ratio of JZL184 IC50 to compound IC50 for human MAGL
T4 sequence (whole entry): T2 sequence (Q99685 whole entry)

[7] = target: Monoglyceride lipase (Homo sapiens) (UniProt Q99685); assay: Ratio of JZL184 IC50 to compound IC50 for human MAGL
[8] = target: T4, Monoglyceride lipase (Homo sapiens); assay: Irreversible inhibition of human MAGL assessed as [3H]-2-OG hydrolysis preincubated for 30 mins before [3H]-2-OG addition measured at 10^-8 M to 10^-9 M measured after 300 fold dilution rapid dilution assay
Summary of the method: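 Human MAGL (800 ng in Tris 50 mM, BSA 0.15%, pH 8.0) incubated 30 min at room temperature with inhibitor at 10^-8 or 10^-9 M in the mixture (DMSO). Diluted 300-fold in buffer, 15 min incubation, then [3H]-2-OG hydrolase activity read on an aliquot holding 10 ng enzyme by the standard radiometric method. Performed two times in triplicate.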

[9] = target: T4, Monoglyceride lipase (Homo sapiens); assay: Ratio of Kinact to Ki for human MAGL using p-nitrophenylpropionate as substrate; summary of the method: as §2
Monoglyceride lipase [10] = target: T2, Monoglyceride lipase; assay: Inhibition of MAGL; summary of the method: as §1

IC50 [2] [nM]	Ratio IC50 (Homo sapiens)	IC50 (Monoglyceride lipase [3]) [nM]	SMILES	also measured
13	0.44	30	O=C(N1CCN(c2ccccc2F)CC1)n1nnc2ccccc21	–
44	3.4	13	O=C(NC1CCCCC1)c1cccc(CN2CCN(C(=O)n3nnc4ccccc43)CC2)c1	–
18	0.3	62	O=C(N1CCN(Cc2ccc(-c3ccccc3)cc2)CC1)n1nnc2ccccc21	–
9	0.4	23	O=C(N1CCN(Cc2cccc(-c3ccccc3)c2)CC1)n1nnc2ccccc21	–
–	> 100	141	CN1CCN(C(=O)c2cc(N3CCN(C(=O)n4nnc5ccccc54)CC3)ccc2[N+](=O)[O-])CC1	inhibition [4]: 40%
275	2.7	102	CN(C)C(=O)c1cccc(CN2CCN(C(=O)n3nnc4ccccc43)CC2)c1	–
35	4.8	7	O=C(Nc1ccccc1)c1cccc(CN2CCN(C(=O)n3nnc4ccccc43)CC2)c1	–
27500	41	676	O=C(O)c1cccc(CN2CCN(C(=O)n3nnc4ccccc43)CC2)c1	–
58	1.6	36	O=C(c1cccc(CN2CCN(C(=O)n3nnc4ccccc43)CC2)c1)N1CCCCC1	–
1950	2	955	O=C(c1ccc(N2CCN(C(=O)n3nnc4ccccc43)CC2)c([N+](=O)[O-])c1)N1CCOCC1	–
89	7.6	12	O=C(N1CCN(Cc2ccc([N+](=O)[O-])cc2)CC1)n1nnc2ccccc21	–
19	0.08	224	O=C(N1CCN(c2ccccc2[N+](=O)[O-])CC1)n1nnc2ccccc21	–
32	1	33	O=C(N1CCN(Cc2ccccc2-c2ccccc2)CC1)n1nnc2ccccc21	–
3	0.04	71	Cc1ccccc1N1CCN(C(=O)n2nnc3ccccc32)CC1	–
2	0.7	3	O=C(N1CCC(Cc2ccccc2)CC1)n1nnc2ccccc21	–
1380	4.3	324	CN1CCN(C(=O)c2cccc(CN3CCN(C(=O)n4nnc5ccccc54)CC3)c2)CC1	–
2290	60	38	O=C(c1cc(N2CCN(C(=O)n3nnc4ccccc43)CC2)ccc1[N+](=O)[O-])N1CCCCC1	–
–	> 100	162	O=C(c1cc(N2CCN(C(=O)n3nnc4ccccc43)CC2)ccc1[N+](=O)[O-])N1CCOCC1	inhibition [4]: 40%
–	–	10500	O=C(NCCc1ccc(O)c(O)c1)n1nnc2ccccc21	–
11	0.5	21	O=C(N1CCN(c2ccccc2)CC1)n1nnc2ccccc21	–
158	0.43	372	CC(C)NC(=O)c1ccc(N2CCN(C(=O)n3nnc4ccccc43)CC2)c([N+](=O)[O-])c1	–
17	1.5	11	O=C(N1CCN(Cc2ccc(Cl)cc2)CC1)n1nnc2ccccc21	–
19	2.4	8	O=C(N1CCN(Cc2ccccc2)CC1)n1nnc2ccccc21	–

Continued, molecule first:

SMILES	IC50 [2] [nM]	Ratio IC50 (Homo sapiens)	IC50 (Monoglyceride lipase [3]) [nM]	also measured
O=C(Oc1ccc([N+](=O)[O-])cc1)N1CCC(C(O)(c2ccc3c(c2)OCO3)c2ccc3c(c2)OCO3)CC1	36300	–	–	IC50 [1]: 4690 nM
O=C(N1CCN(c2ccc([N+](=O)[O-])cc2)CC1)n1nnc2ccccc21	34	1.7	20	–
O=C(Nc1ccccc1)c1cc(N2CCN(C(=O)n3nnc4ccccc43)CC2)ccc1[N+](=O)[O-]	363	19	19	–
O=C(N1CCN(Cc2ccc3ccccc3c2)CC1)n1nnc2ccccc21	12	1.3	9	–
CC(C)NC(=O)c1cc(N2CCN(C(=O)n3nnc4ccccc43)CC2)ccc1[N+](=O)[O-]	2090	8.9	234	–
O=C(N1CCN(Cc2ccc(F)cc2)CC1)n1nnc2ccccc21	15	1.5	10	–
COc1ccc(N2CCN(C(=O)n3nnc4ccccc43)CC2)cc1	15	0.47	32	–
O=C(NC1CCCCC1)c1cc(N2CCN(C(=O)n3nnc4ccccc43)CC2)ccc1[N+](=O)[O-]	490	12	41	–
O=C(N1CCN(Cc2ccc(Br)cc2)CC1)n1nnc2ccccc21	22	2.5	9	–
O=C(N1CCN(Cc2cccc([N+](=O)[O-])c2)CC1)n1nnc2ccccc21	43	5.4	8	–
O=C(N1CCN(Cc2cccc3ccccc23)CC1)n1nnc2ccccc21	13	4	3	–
O=C(N1CCN(C/C=C/c2ccccc2)CC1)n1nnc2ccccc21	28	0.8	33	–
O=C(N1CCN(C(c2ccccc2)c2ccccc2)CC1)n1nnc2ccccc21	562	1040	0.54	Ki (Monoglyceride lipase [5]): 75.7 nM; Ratio IC50 [6]: 70; Ratio IC50 [7]: 70; inhibition [8]: Active; Ratio [9]: 208000
O=C(N1CCN(Cc2cccc(Cl)c2)CC1)n1nnc2ccccc21	9	4.5	2	–
CN(C)C(=O)c1cc(N2CCN(C(=O)n3nnc4ccccc43)CC2)ccc1[N+](=O)[O-]	5010	79	63	–
O=C(N1CCN(C(c2ccccc2)c2ccccc2)CC1)n1nnc2ncccc21	–	–	–	IC50 (Monoglyceride lipase [10]): 4 nM
